Reference: paper PMC6396318 (Journal of the American Chemical Society, 2019)
Read-outs that look alike come from different tables or passages of the source. Marks after values point to notes of the source that are not given here.

Key:
[1] = Indiscriminate thiol reactivity assay with cysteine; format: physicochemical; details: for Cysteine adduct formation: incubated with cysteine for 23 h, LC–MS; for Cysteine adduct pH 5.5 / Cysteine adduct pH 7.5 / Cysteine adduct pH 8.0: 23 h incubation with 10 mM cysteine at 37 °C, LC–MS UV trace
In short: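 Test compound was incubated with 10 mM cysteine in buffer at pH 5.5, 7.5 or 8.0 for 23 h at 37 °C. Cysteine adduct formation was quantified from the LC–MS UV trace.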

[2] = Indiscriminate thiol reactivity assay with GSH; format: physicochemical; details: 23 h incubation with 5 mM GSH at 37 °C, LC–MS UV trace
In short: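 Test compound was incubated with 5 mM GSH in buffer at 37 °C for 23 h. Adduct formation was quantified from the LC–MS UV trace.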

hCatK [3] = molecular target: T1, hCatK (Homo sapiens, UniProt P43235); assay: Kinetic evaluation of covalent inhibitors; format: biochemical
T1 sequence (P43235 115-329): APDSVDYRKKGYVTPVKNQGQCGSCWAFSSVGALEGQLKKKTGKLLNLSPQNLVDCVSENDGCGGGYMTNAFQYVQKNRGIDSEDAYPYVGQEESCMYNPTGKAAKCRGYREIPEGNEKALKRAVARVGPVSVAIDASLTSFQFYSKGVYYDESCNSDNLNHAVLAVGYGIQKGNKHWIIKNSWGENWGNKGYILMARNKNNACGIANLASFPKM
In short: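 Recombinant hCatK (100 pM) was used with 4 μM Z-FR-AMC at 26 °C. The reaction was started by adding enzyme to substrate plus test compound. Progress curves of substrate hydrolysis were fitted to derive kinetic constants. Values are mean ± SD of one representative experiment measured in triplicate.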

CatK [4] = details: 100 nM; cited from earlier work
[5] = cited from earlier work
[6] = cited from earlier work; remark: listed apart in the source
human osteoclasts (OCs) [7] = assay: TRAcP staining and counting of mature OCs on plastic; format: cell-based; details: highest concentrations
hCatK [8] = molecular target: T1, hCatK; assay: In vitro inhibition assay, fluorogenic substrate; format: biochemical
In short: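 Fluorogenic substrate was then added and proteolytic activity read. Values are mean ± SD of one representative experiment measured in triplicate. Selectivity was taken from IC50 values across these proteases.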

human osteoclasts (OCs) [9] = assay: Bone resorption by osteoclasts cultured on cortical bone slices; format: cell-based
In short: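 Human CD14+ monocytes were seeded on bone slices, with M-CSF added on day 0 and RANKL on day 3 to drive osteoclast maturation. Medium containing test compound or DMSO was refreshed on days 7, 10, 13 and 16. On day 21 the cells were washed off and lysed. Resorption pits (trenches vs pits) were stained with Coomassie Brilliant Blue, and total resorption area was quantified.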

rodentCatK = details: mice and rats; cited from earlier work
CatK [10] = molecular target: T2, CatK (Homo sapiens, UniProt P43235); assay: Cathepsin K activity in osteoclast lysates; format: cell-based; details: lysates treated with BMV109; increase with ODN ascribed to displacement by probe
T2 sequence (P43235 115-329): T1 sequence (P43235 115-329)

hCatK [11] = molecular target: T1, hCatK; assay: Reversibility of inhibition; format: biochemical; details: 300-fold dilution into Z-FR-AMC
In short: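 Jump dilution: recombinant hCatK was preincubated with test compound at high concentration to fully occupy the active site. The mixture was then diluted 300-fold into Z-FR-AMC solution. Progress curves of hCatK activity were recorded to detect recovery of substrate hydrolysis. E-64 served as control.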

[12] = 100 pM hCatK, 4 μM Z-FR-AMC, 26 °C, reversible covalent

| Structure (SMILES) | Cysteine adduct pH 5.5 [1] | Cysteine adduct pH 7.5 [1] | Cysteine adduct pH 8.0 [1] | GSH adduct pH 7.5 [2] | Cysteine adduct formation [1] | other results |
| --- | --- | --- | --- | --- | --- | --- |
| CC#CC(=O)N1CCC[C@H]1c1nc(-c2ccc(C(=O)Nc3ccccn3)cc2)c2c(N)nccn12 [Acalabrutinib] | 19% | 98% | 97% | 95% | observed |  |
| CN(C)C/C=C/C(=O)Nc1cc2c(Nc3ccc(F)c(Cl)c3)ncnc2cc1O[C@H]1CCOC1 [Afatinib] | 92% | 98% | 95% | 94% | adduct formation that increases upon increasing the pH of the buffer |  |

More lines, main results first:

| Cysteine adduct pH 5.5 [1] | Cysteine adduct pH 7.5 [1] | Cysteine adduct pH 8.0 [1] | GSH adduct pH 7.5 [2] | Structure (SMILES) | Cysteine adduct formation [1] | other results |
| --- | --- | --- | --- | --- | --- | --- |
| 9% | 99% | 96% | 91% | C=CC(=O)N1CCC[C@@H](n2nc(-c3ccc(Oc4ccccc4)cc3)c3c(N)ncnc32)C1 [Ibrutinib] | adduct formation that increases upon increasing the pH of the buffer |  |
| <1% | 17% | 48% | 0%^b | CC(C)(F)C[C@H](N[C@@H](c1ccc(-c2ccc(S(C)(=O)=O)cc2)cc1)C(F)(F)F)C(=O)NC1(C#N)CC1 [ODN, odanacatib] | adduct formation that increases upon increasing the pH of the buffer | Ki (hCatK [3]): 3.8 ± 2.7 nM; k5 (rate of covalent bond formation) (hCatK [3]; [12]): 0.12 ± 0.026 min⁻¹; k6 (rate of covalent bond dissociation) (hCatK [3]; [12]): 0.033 ± 0.0077 min⁻¹; CatK expression upon ODN treatment (CatK [4]): significant increase in CatK expression; Number of OCs upon ODN treatment (CatK [4]): without an increase in the number of OCs; half-life [5]: 66 to 93 h; Side effects in phase III clinical trials [6]: increased stroke risks and cardiovascular events; Number of OCs cultured on plastic (human osteoclasts (OCs) [7]): increase in the number of OCs; IC50 (hCatK [8]): < 1 nM; Selectivity for CatK over related human cathepsins (hCatK [8]; from IC50 values of Table 2): selective for hCatK; Bone resorption morphology at 3 nM (human osteoclasts (OCs) [9]; 3 nM, 21 days culture, Coomassie staining): deep trenches; Bone resorption morphology at 15 nM (human osteoclasts (OCs) [9]; 15 nM, 21 days culture, Coomassie staining): shallow pits; Effective dose / concentrations inhibiting bone resorption (human osteoclasts (OCs) [9]; 21 days culture on bone slices): around 15 nM; Reduction of apparent potency on rodentCatK compared to humanCatK (rodentCatK): up to 182 fold; Mature CatK activity in OC lysates (BMV109 labeling) (CatK [10]): strong increase of mature CatK activity; Reversibility of hCatK inhibition (hCatK [11]): (fast) reversible inhibitor |
| <1% | 68% | 79% | 64% | CC(C)C[C@H](NC(=O)[C@H]1O[C@@H]1C(=O)O)C(=O)NCCCCN=C(N)N [Compound E-64, E-64] | adduct formation that increases upon increasing the pH of the buffer | Ki (hCatK [3]; 100 pM hCatK, 4 μM Z-FR-AMC, 26 °C, irreversible covalent, mean ± SD): 11 ± 1.6 nM |
